Test results taken from ChEMBL document CHEMBL4396895, “Identification and Optimization of Novel Cathepsin C Inhibitors Derived from EGFR Inhibitors” (J Med Chem, 2019).
Activity calls are given as the source filed them. The rule behind the calls is not given here.

Tests used:
[1] = molecular target: Epidermal growth factor receptor (Homo sapiens, UniProt P00533); assay: Inhibition of EGFR (unknown origin) up to 10 uM using biotin-labelled peptide as substrate preincubated for 2 hrs followed by substrate addition and measured after 30 mins by HTRF FRET assay
Summary of the method: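 EGFR WT was used at 0.1 nM final in 50 mM HEPES pH 7.0, 0.02% NaN3, 0.01% BSA, 0.1 mM orthovanadate, 10 mM MgCl2, 2.5 mM DTT, 6.25 nM SEB. It was preincubated with compound for 2 h. Biotin-peptide (1.4 μM) and ATP (20 μM) were then added for 30 min at RT. Read-out was HTRF/TR-FRET (Ex 320, Em 615/665 nm) with a sigmoidal curve fit.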

Dipeptidyl peptidase 1 [2] = molecular target: T1, Dipeptidyl peptidase 1 (Homo sapiens, UniProt P53634); assay: Inhibition of CatL-activated recombinant human C-terminal His10-tagged cathepsin C (25 to 463 residues) expressed in mouse myeloma cells using Gly-Phe-AFC as substrate preincubated for 3 hrs followed by substrate addition and measured after 60 mins; type: cell-free
Summary of the method: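 Activated rhCatC was diluted to 4.4 nM in 25 mM MES, 50 mM NaCl, 5 mM DTT, 0.01% Triton X-100, pH 6.0. It was preincubated with compound (added in 10% DMSO) for 3 h at RT. Gly-Phe-AFC was then added to 100 μM final and read as fluorescence after 60 min. IC50 came from a sigmoidal nonlinear fit; values are means of at least two experiments.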

Dipeptidyl peptidase 1 [3] = molecular target: T1, Dipeptidyl peptidase 1; assay: Inhibition of cathepsin C in human U937 cells using H-Gly-Phe-AFC as substrate preincubated for 4 hrs followed by substrate addition and measured after 60 mins; type: cell-based
Summary of the method: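 THP1 or U937 cells, grown in RPMI 1640 with 10% FBS, were seeded at 1.0 × 10^6/mL. They were preincubated with threefold serial dilutions of compound for 4 h at 37 °C. H-Gly-Phe-AFC was then added from a 100 μM solution and fluorescence was read after 60 min at 37 °C. Values are means of at least two experiments.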

[4] = Intrinsic clearance in mouse liver microsomes assessed per mg protein measured after 60 mins in presence of NADPH by LC-MS/MS analysis; type: ADME, Microsome; conditions: read-out: CLH
Procathepsin L = Procathepsin L (Homo sapiens, UniProt P07711); assay: Inhibition of recombinant human C-terminal His6-tagged cathepsin L (Glu113 to Val333 and Ala114 to Val333 residues) expressed in mouse myeloma cells using Z-Leu-Arg-AMC as substrate preincubated for 30 mins followed by substrate addition and measured after 30 mins
Summary of the method: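 Recombinant human cathepsin was preincubated with compound for 30 min at RT, then reacted with substrate for 30 min. CatB and CatL were read with Z-Leu-Arg-AMC (Ex 380/Em 460 nm). CatS was read with MCA-Arg-Pro-Lys-Pro-Val-Glu-Nva-Trp-Arg-Lys(DNP)-NH2 (Ex 320/Em 405 nm). E-64 served as inhibitor control.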

Cytochrome P450 2C9 = Cytochrome P450 2C9 (Homo sapiens, UniProt P11712); assay: Inhibition of CYP2C9 (unknown origin); type: ADME
Summary of the method: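 Tested against recombinant human cytochrome P450 isoforms 1A2, 2D6, 3A4, 2C9 and 2C19.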

[5] = Half life in C57BL/6 mouse at 2 mg/kg, iv by LC-MS/MS analysis; type: ADME, organism-based; conditions: in vivo
Summary of the method: (§1)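 Male C57BL/6 mice (n = 3) were dosed with a single IV dose of 2 mg/kg or an IP or PO dose of 10 mg/kg. Vehicle: 0.5% Methocel and 0.1% Tween-80 in citrate buffer, pH 3. Blood was drawn by eye puncture at several time points and analysed by LC-MS/MS. Parameters came from noncompartmental analysis of individual animals and are reported as means.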

[6] = Tmax in C57BL/6 mouse at 10 mg/kg, ip by LC-MS/MS analysis; type: ADME, organism-based; conditions: in vivo; summary of the method: as §1
[7] = Cmax in C57BL/6 mouse at 10 mg/kg, po by LC-MS/MS analysis; type: ADME, organism-based; set-up: dose 10 mg/kg, route oral; conditions: in vivo; summary of the method: as §1
[8] = Oral bioavailability in C57BL/6 mouse at 10 mg/kg by LC-MS/MS analysis; type: ADME, organism-based; conditions: in vivo; summary of the method: as §1
[9] = Drug uptake in C57BL/6 mouse kidney at 10 mg/kg, po by LC-MS/MS analysis; type: ADME, organism-based; conditions: in vivo
Mus musculus [10] = assay: In vivo inhibition of CatC in po dosed C57BL/6 mouse blood administered twice daily for 6 days using Gly-Phe-AFC as substrate measured up to 90 mins by fluorescence assay; type: functional, organism-based
Summary of the method: (§2)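 C57BL/6 mice (20−25 g; n = 10 per group) received oral doses twice daily at 6.7, 20 or 60 mg/kg for 6 days. The vehicle group got 0.5% Methocel and 0.1% Tween-80 in 100 mM citrate buffer, pH 3. Blood was drawn by eye puncture 14 h after the last dose. Bone marrow was flushed from femurs and tibias with ice-cold RPMI 1640. Cells were lysed in 50 mM Tris pH 7.4, 750 mM NaCl, 1% Triton X-100, sonicated on ice and stored at −80 °C. Lysates were diluted by protein content, with blood diluted 5-fold more than marrow. Kinetics were followed for up to 90 min. Results are % of the vehicle mean.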

Mus musculus [11] = assay: In vivo inhibition of CatC in po dosed C57BL/6 mouse blood assessed as reduction in neutrophil elastase activation administered twice daily for 6 days using methoxysuccinyl-Ala-Ala-Pro-Val-AMC as substrate measured up to 90 mins by fluorescence assay; type: functional, organism-based; summary of the method: as §2
Mus musculus [12] = assay: In vivo inhibition of CatC in po dosed C57BL/6 mouse bone marrow assessed as reduction in neutrophil elastase activation administered twice daily for 6 days using methoxysuccinyl-Ala-Ala-Pro-Val-AMC as substrate measured up to 90 mins by fluorescence assay; type: functional, organism-based; summary of the method: as §2
[13] = Toxicity in C57BL/6 mouse at 60 mg/kg, po administered twice daily for 6 days; type: organism-based; conditions: in vivo, 144 h
[14] = Toxicity in C57BL/6 mouse assessed as effect on WBC level at 60 mg/kg, po administered twice daily for 6 days; type: organism-based; conditions: in vivo, 144 h
Mus musculus [15] = assay: In vivo inhibition of CatC in C57BL/6 mouse blood at 20 mg/kg, po single dose using Gly-Phe-AFC as substrate measured 15 mins post dose for up to 90 mins by fluorescence assay relative to control; conditions: C57BL/6, Blood
Mus musculus [16] = assay: Protection against C57BL/6 mouse model of caerulein-induced acute pancreatitis at 20 mg/kg, po pretreated twice daily for 6 days followed by caerulein-challenge at 1 hr interval for 8 hrs and measured 1 hr post-last caerulein-challenge by H and E staining-based histological analysis

- inhibition [1]: inactive
- IC50 (Dipeptidyl peptidase 1 [2]): 17 to 17.3 nM
- IC50 (Dipeptidyl peptidase 1 [3]): 3.4 nM
- inhibition (Dipeptidyl peptidase 1 [3]): Dose-dependent effect
- microsomal CLint [4]: 10.8 µL/min/mg
- IC50 (Procathepsin L): 3000 to 10000 nM
- IC50 (Cytochrome P450 2C9): > 10000 nM
- half-life [5]: 1.62 h
- Tmax [6]: 0 h
- Cmax [7]: 184 ng/mL
- bioavailability [8]: 22.3%
- Drug uptake [9]: Active
SMILES: C=CC(=O)Nc1cc(Oc2nc(Nc3ccc(N4CCN(C)CC4)cc3OC)ccc2N2CCCCC2)ccc1C
- inhibition (Mus musculus [10]): Dose-dependent effect
- inhibition (Mus musculus [11]): Dose-dependent effect
- inhibition (Mus musculus [12]): Dose-dependent effect
- Activity [13]: Non-Toxic
- Activity [14]: Non-Toxic
- inhibition in vivo at 20 mg/kg (Mus musculus [15]): 75%
- Activity (Mus musculus [16]): Active
